Results from ChEMBL document CHEMBL5329167, “Design, synthesis and evaluation of halogenated phenazine antibacterial prodrugs targeting nitroreductase enzymes for activation” (RSC Med Chem, 2023).
≈ marks a conversion by molar mass, not a printed value. Calls of active or inactive are those of the source. The calls are words filed in the database; no cut-off is given here.

How the values were obtained:
[1] = Cytotoxicity against HEK293 cells incubated for 48 hrs by MTT assay; format: toxicity, cell-based; conditions: human
Outline: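 HEK-293 cells (10⁴/well) in DMEM with 10% FBS, penicillin/streptomycin, settled overnight at 37 °C, 5% CO₂. Medium replaced with compound at 0.10–100 µM (2-fold steps); DMSO as negative control. After 48 h at 37 °C, MTT (5 mg/mL stock) added for 3 h. Formazan dissolved in DMSO, OD read at 570 nm. Eight replicates per treatment.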

[2] = system: Staphylococcus aureus; assay: Antibacterial activity against methicillin-resistant Staphylococcus aureus BAA-44 assessed as bacterial growth inhibition incubated for 16 hrs by CLSI based broth microdilution method; format: functional
Outline: (§1)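 Broth microdilution per CLSI in LB, eleven two-fold serial dilutions spanning 0.10 to 100 µM. Inoculum ~10⁵ cells/well from fresh log-phase culture (OD₆₀₀ 0.6–0.8). MIC taken as lowest concentration preventing growth after 16 h at 37 °C, read by OD₆₀₀ turbidity. DMSO vehicle control, top 0.5% v/v. At least three independent experiments.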

[3] = system: Staphylococcus aureus; assay: Antibacterial activity against methicillin-resistant Staphylococcus aureus 1707 assessed as bacterial growth inhibition incubated for 16 hrs by CLSI based broth microdilution method; format: functional; outline: as §1
[4] = system: Staphylococcus epidermidis; assay: Antibacterial activity against Staphylococcus epidermidis 12228 assessed as bacterial growth inhibition incubated for 16 hrs by CLSI based broth microdilution method; format: functional
Outline: (§2)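 CLSI broth microdilution in LB: eleven 2-fold serial dilutions, 0.10–100 µM. DMSO vehicle/negative control diluted from 0.5% v/v. Wells seeded with ~10⁵ cells from log-phase culture (OD₆₀₀ 0.6–0.8), held 16 h at 37 °C. MIC taken as the lowest concentration preventing growth by OD₆₀₀ turbidity. Minimum three independent experiments.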

[5] = system: Staphylococcus epidermidis; assay: Antibacterial activity against methicillin-resistant Staphylococcus epidermidis 35984 assessed as bacterial growth inhibition incubated for 16 hrs by CLSI based broth microdilution method; format: functional; outline: as §1
[6] = system: Enterococcus; assay: Antibacterial activity against vancomycin-resistant Enterococcus 700221 assessed as bacterial growth inhibition incubated for 16 hrs by CLSI based broth microdilution method; format: functional
Outline: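 Growth scored by OD₆₀₀ turbidity after 16 h at 37 °C; MIC is the lowest concentration preventing growth. DMSO vehicle control up to 0.5% v/v. Three or more independent experiments.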

[7] = system: Streptococcus pneumoniae; assay: Antibacterial activity against Streptococcus pneumoniae 6303 assessed as bacterial growth inhibition incubated for 16 hrs by CLSI based broth microdilution method; format: functional; outline: as §2
[8] = system: Staphylococcus aureus; assay: Antibacterial activity against methicillin-resistant Staphylococcus aureus 1707 assessed as zone of inhibition at 10 mM incubated for 16 hrs by agar diffusion assay; format: functional
Outline: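 Modified Kirby-Bauer disk diffusion. 100 µL MRSA 1707 inoculum (OD₆₀₀ 0.7, ~10⁸ CFU) spread on LB agar and left 30 min. 10 µL of 10 mM DMSO compound solution then pipetted onto the plate. Incubation 16 h at 37 °C; zone of inhibition area (cm²) measured. Three independent experiments.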

[9] = system: Staphylococcus aureus; assay: Antibacterial activity against methicillin-resistant Staphylococcus aureus BAA-1707 assessed as bacterial growth inhibition incubated for 16 hrs by CLSI based broth microdilution method; format: functional; outline: as §1
[10] = Metal chelating activity assessed as formation of phenazine-iron complex measured for 1 to 60 mins by UV-vis spectroscopy; conditions: time 1-60 min
Outline: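 Compound from a 10 mM DMSO stock diluted in DMSO in a cuvette, alone or with ammonium iron(II) sulfate hexahydrate (10 mM aqueous stock). Spectra of the compound-only cuvette and the iron-containing cuvette are compared by UV-vis spectrometry to judge phenazine–iron(II) complex formation.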

[11] = system: Enterococcus faecalis; assay: Antibacterial activity against Enterococcus faecalis OG1RF assessed as bacterial growth inhibition incubated for 16 hrs by CLSI based broth microdilution method; format: functional
Outline: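 Broth microdilution per CLSI in brain-heart infusion: eleven 2-fold dilutions spanning 0.10–100 µM, with DMSO vehicle/negative control topping at 0.5% v/v. Inoculum ~10⁵ cells/well from log-phase culture (OD₆₀₀ 0.6–0.8). 37 °C, 16 h. MIC is the lowest concentration preventing growth, read as OD₆₀₀ turbidity. At least three independent experiments.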

[12] = system: Staphylococcus epidermidis; assay: Antibacterial activity against Staphylococcus epidermidis clinical isolate CL-1 assessed as bacterial growth inhibition incubated for 16 hrs by CLSI based broth microdilution method; format: functional
[13] = Hemolytic activity against red blood cells (unknown origin) at 200 uM; format: toxicity, cell-based, Erythrocyte; conditions: read-out: Activity
[14] = Lipophilicity, LogP of compound in octanol-water mixture incubated for 1 hr by UV-vis spectroscopy; format: physicochemical
Outline: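 Shake-flask partition: compound in octanol (1% v/v DMSO) mixed with equal volume water, stirred vigorously, left 1 h at room temperature to separate. Octanol-phase concentration measured by UV-Vis at 370 or 380 nm against a serial-dilution standard curve. Water concentration obtained by mass balance; LogP = log10(Coct/Cw). Acetophenone as positive control. Three independent experiments.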

[15] = system: Staphylococcus aureus; assay: Antibacterial activity against methicillin-resistant Staphylococcus aureus clinical isolate 1 assessed as bacterial growth inhibition incubated for 16 hrs by CLSI based broth microdilution method; format: functional
[16] = system: Staphylococcus aureus; assay: Antibacterial activity against Staphylococcus aureus clinical isolate 156 assessed as bacterial growth inhibition incubated for 16 hrs by CLSI based broth microdilution method; format: functional
[17] = system: Staphylococcus aureus; assay: Antibacterial activity against Staphylococcus aureus clinical isolate 138 assessed as bacterial growth inhibition incubated for 16 hrs by CLSI based broth microdilution method; format: functional
[18] = system: Staphylococcus aureus; assay: Antibacterial activity against Staphylococcus aureus clinical isolate 147 assessed as bacterial growth inhibition incubated for 16 hrs by CLSI based broth microdilution method; format: functional
[19] = system: Staphylococcus aureus; assay: Antibacterial activity against methicillin-resistant Staphylococcus aureus clinical isolate 2 assessed as bacterial growth inhibition incubated for 16 hrs by CLSI based broth microdilution method; format: functional

SMILES | CC50 at 48 h [1] | MIC [2] | MIC [3] | MIC [4] | MIC [5] | MIC [6] | MIC [7] | diameter of the inhibition zone (DIZ) [8] | MIC [9] | Activity [10] | MIC [11] | MIC [12] | hemolysis at 200 µM [13] | logP at 1 h [14] | MIC [15] | MIC [16] | MIC [17] | MIC [18] | MIC [19]
O=S(=O)(Cc1ccccc1)Oc1c(Br)cc(Br)c2nc3c(C(F)(F)F)cc(C(F)(F)F)cc3nc12 | 3.6 µM | 18.8 µM (≈ 12.1 µg/mL) | > 100 µM | 0.15 µM (≈ 0.0966 µg/mL) | 1.56 µM (≈ 1 µg/mL) | 0.78 µM (≈ 0.502 µg/mL) | 0.2 µM (≈ 0.129 µg/mL) | 1.07 cm2 | > 100 µM | inactive | 0.39 µM (≈ 0.251 µg/mL) | – | – | – | – | – | – | – | –
CN[C@H](CC(C)C)C(=O)N[C@H]1C(=O)N[C@@H](CC(N)=O)C(=O)N[C@H]2C(=O)N[C@H]3C(=O)N[C@H](C(=O)N[C@H](C(=O)O)c4cc(O)cc(O)c4-c4cc3ccc4O)[C@H](O)c3ccc(c(Cl)c3)Oc3cc2cc(c3O[C@@H]2O[C@H](CO)[C@@H](O)[C@H](O)[C@H]2O[C@H]2C[C@](C)(N)[C@H](O)[C@H](C)O2)Oc2ccc(cc2Cl)[C@H]1O [VANCOMYCIN] | – | 0.3 µM (≈ 0.435 µg/mL) | – | 1.56 µM (≈ 2.26 µg/mL) | 0.59 µM (≈ 0.855 µg/mL) | > 100 µM | 0.59 µM (≈ 0.855 µg/mL) | – | – | – | 1.56 µM (≈ 2.26 µg/mL) | 0.59 µM (≈ 0.855 µg/mL) | < 1% | – | – | – | – | – | –
Oc1c(Br)cc(Br)c2nc3cc(Cl)ccc3nc12 | – | 0.15 µM (≈ 0.0583 µg/mL) | 0.1 µM (≈ 0.0388 µg/mL) | 0.3 µM (≈ 0.117 µg/mL) | – | – | 0.3 µM (≈ 0.117 µg/mL) | 1.7 cm2 | 0.075 µM (≈ 0.0291 µg/mL) | Active | – | – | < 1% | – | – | – | – | – | –
O=[N+]([O-])c1ccc(CS(=O)(=O)Oc2c(Br)cc(Br)c3nc4c(C(F)(F)F)cc(C(F)(F)F)cc4nc23)cc1 | 2.9 µM | 4.69 µM (≈ 3.23 µg/mL) | 1.56 µM (≈ 1.08 µg/mL) | 0.15 µM (≈ 0.103 µg/mL) | 0.78 µM (≈ 0.538 µg/mL) | 1.56 µM (≈ 1.08 µg/mL) | 0.2 µM (≈ 0.138 µg/mL) | 2.57 cm2 | 1.56 µM (≈ 1.08 µg/mL) | inactive | 0.78 µM (≈ 0.538 µg/mL) | – | 10.4% | – | – | – | – | – | –
O=[N+]([O-])c1ccc(CS(=O)(=O)Oc2c(Br)cc(Br)c3nc4cc(Cl)ccc4nc23)cc1 | 6.4 µM | 0.15 µM (≈ 0.0881 µg/mL) | 0.1 µM (≈ 0.0588 µg/mL) | 0.15 µM (≈ 0.0881 µg/mL) | 0.39 µM (≈ 0.229 µg/mL) | 0.59 µM (≈ 0.347 µg/mL) | 0.15 µM (≈ 0.0881 µg/mL) | 0.66 cm2 | 0.1 µM (≈ 0.0588 µg/mL) | inactive | 4.69 µM (≈ 2.76 µg/mL) | – | < 1% | – | – | – | – | – | –
Cc1cccc2nc3c(OS(=O)(=O)Cc4ccc([N+](=O)[O-])cc4)c(Br)c(Cl)c(Br)c3nc12 | 34.1 µM | 0.3 µM (≈ 0.18 µg/mL) | 0.1 µM (≈ 0.0602 µg/mL) | 0.59 µM (≈ 0.355 µg/mL) | 0.15 µM (≈ 0.0902 µg/mL) | 0.15 µM (≈ 0.0902 µg/mL) | 0.15 µM (≈ 0.0902 µg/mL) | 0.87 cm2 | 0.1 µM (≈ 0.0602 µg/mL) | Active | 4.69 µM (≈ 2.82 µg/mL) | 2.35 µM (≈ 1.41 µg/mL) | < 1% | 3.11 | 0.3 µM (≈ 0.18 µg/mL) | 0.59 µM (≈ 0.355 µg/mL) | 0.39 µM (≈ 0.235 µg/mL) | 0.59 µM (≈ 0.355 µg/mL) | 0.3 µM (≈ 0.18 µg/mL)
O=S(=O)(Cc1ccccc1)Oc1c(Br)cc(Br)c2nc3cc(Cl)ccc3nc12 | 30.3 µM | – | 3.13 µM (≈ 1.7 µg/mL) | 3.13 µM (≈ 1.7 µg/mL) | – | > 100 µM | 1.56 µM (≈ 0.847 µg/mL) | 0 cm2 | 2.35 µM (≈ 1.28 µg/mL) | inactive | > 100 µM | – | – | – | – | – | – | – | –
Oc1c(Br)cc(Br)c2nc3c(C(F)(F)F)cc(C(F)(F)F)cc3nc12 | – | 0.15 µM (≈ 0.0735 µg/mL) | 0.1 µM (≈ 0.049 µg/mL) | 0.1 µM (≈ 0.049 µg/mL) | 0.05 µM (≈ 0.0245 µg/mL) | 0.2 µM (≈ 0.098 µg/mL) | 0.1 µM (≈ 0.049 µg/mL) | 4.58 cm2 | 0.15 µM (≈ 0.0735 µg/mL) | Active | 0.1 µM (≈ 0.049 µg/mL) | – | 16.7% | – | – | – | – | – | –
